Activity calls are given as the source filed them. The rule behind the calls is not given here.

The subject of experiment [1] is Rattus norvegicus. As to the kind of experiment: Inhibition of CCl4-induced liver damage in rat at 128 mg/kg, po. The experiment is classed as functional, organism-based. The arrangement: dose 128 mg/kg.
Experiment [2] relates to HepG2. Kind of experiment: Inhibition of anti-Fas induced apoptosis in human HepG2 cells at 0.1 nM by LDH assay. The class given is functional, cell-based. Put shortly:
(§1)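 HepG2 cells, 10^4/well in triplicate, in phenol-red-free DMEM with 4% FCS and 2 µg/ml cycloheximide. Apoptosis induced with anti-Fas (CH-11 at 50 ng/ml or DX2 at 1.5 µg/ml) with or without test agent, 18 h at 37 °C, 5% CO2. Supernatant LDH activity read at O.D. 490/650. Untreated cells and 1% Triton X-100 served as 0% and 100% cytotoxicity references for % protection. Means of three independent experiments.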

Experiment [3] is filed under the species Homo sapiens. Kind of experiment: Protective effect on anti-Fas induced apoptosis in human Hep3b p53-/- cells 0.1 nM by LDH assay. The class given is functional, cell-based.
Experiment [4] has as its system Rattus norvegicus. Kind of experiment: Inhibition of CCl4-induced hepatic fibrosis in rat at 128 mg/kg, po. Also noted: dose 128 mg/kg. The class given is functional, organism-based.
Experiment [5] in a line: Production of nitric oxide by in vitro Griess assay. The class given is functional. Put shortly: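 NO release estimated as nitrite by Griess reaction in vitro: chromophore formed for 10 min at 30 °C, absorbance at 540 nm, reported as ng/ml.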
The species named for experiment [6] is Homo sapiens. As to the kind of experiment: Protective effect on anti-Fas induced apoptosis in human Hep3b p53-/- cells 0.1 uM by LDH assay. The class given is functional, cell-based.
The subject of experiment [7] is HepG2. Kind of experiment: Inhibition of anti-Fas induced apoptosis in human HepG2 cells at 0.1 uM by LDH assay. The class given is functional, cell-based. Put shortly: as §1
Experiment [8] deals with HepG2. Kind of experiment: Inhibition of anti-Fas induced apoptosis in human HepG2 cells at 10 nM by LDH assay. The class given is functional, cell-based. Put shortly:
as §1

The species named for experiment [9] is Homo sapiens. As to the kind of experiment: Protective effect on anti-Fas induced apoptosis in human Hep3b p53-/- cells 10 nM by LDH assay. The experiment is classed as functional, cell-based.
Experiment [10] has as its system HepG2. Kind of experiment: Protective effect on anti-Fas induced apoptosis in human HepG2 cells by LDH assay. The class given is functional. Put shortly:
as §1

The test system of experiment [11] is HepG2. Kind of experiment: Inhibition of anti-Fas induced apoptosis in human HepG2 cells at 1 nM by LDH assay. The experiment is classed as functional, cell-based. Put shortly: as §1
For experiment [12], the species on record is Homo sapiens. Kind of experiment: Protective effect on anti-Fas induced apoptosis in human Hep3b p53-/- cells 1 nM by LDH assay. The experiment is classed as functional, cell-based.

Take `COc1cc(/C=C/C(=O)OCCCO[N+](=O)[O-])ccc1OC(=O)[C@]12CCC(C)(C)C[C@H]1C1=CC[C@@H]3[C@@]4(C)CC[C@H](OC(=O)C(F)(F)F)C(C)(C)[C@@H]4CC[C@@]3(C)[C@]1(C)CC2`: the outcome in the experiment on Rattus norvegicus [1], in the experiment on HepG2 [2], in the experiment filed under Homo sapiens [3] and in the experiment with Rattus norvegicus [4] was Active. Also, in experiment [5], the Activity was determined as 12 ng/mL.
On to `CC1(C)CC[C@]2(C(=O)Oc3ccc(/C=C/C(=O)OCCCCO[N+](=O)[O-])cc3)CC[C@]3(C)C(=CC[C@@H]4[C@@]5(C)CC[C@H](OC(=O)C(F)(F)F)C(C)(C)[C@@H]5CC[C@]43C)[C@@H]2C1`, for which the outcome in the experiment listed under Homo sapiens [6] was Active. The same molecule yielded an Activity in experiment [5] of 20 ng/mL.
Turning to `COc1cc(/C=C/C(=O)OCCCCCCO[N+](=O)[O-])ccc1OC(=O)[C@]12CCC(C)(C)C[C@H]1C1=CC[C@@H]3[C@@]4(C)CC[C@H](OC(=O)C(F)(F)F)C(C)(C)[C@@H]4CC[C@@]3(C)[C@]1(C)CC2`, the result in the experiment with HepG2 [7] and in the experiment filed under Homo sapiens [6] was Active. Besides, the Activity in experiment [5] stood at 21 ng/mL.
As for `CC1(C)CC[C@]2(C(=O)Oc3ccc(/C=C/C(=O)OCCCO[N+](=O)[O-])cc3)CC[C@]3(C)C(=CC[C@@H]4[C@@]5(C)CC[C@H](OC(=O)C(F)(F)F)C(C)(C)[C@@H]5CC[C@]43C)[C@@H]2C1`, the outcome in the experiment on HepG2 [8] and in the experiment filed under Homo sapiens [9] was Active. The Activity in experiment [5] was 18 ng/mL.
Turning to `COc1cc(C(=O)OCCCCO[N+](=O)[O-])ccc1OC(=O)[C@]12CCC(C)(C)C[C@H]1C1=CC[C@@H]3[C@@]4(C)CC[C@H](OC(=O)C(F)(F)F)C(C)(C)[C@@H]4CC[C@@]3(C)[C@]1(C)CC2`, in experiment [5], the Activity worked out at 28 ng/mL.
`COc1cc(/C=C/C(=O)OCCCCO[N+](=O)[O-])ccc1OC(=O)CC[C@@H](C)[C@H]1CC[C@H]2[C@H]3C(CC[C@]12C)[C@@]1(C)CC[C@@H](O)C[C@H]1C[C@@H]3O` (stereo partly drawn) yielded an Activity in the experiment with HepG2 [10] of 33.4%.
For the molecule `COc1cc(/C=C/C(=O)OCCCCO[N+](=O)[O-])ccc1OC(=O)[C@]12CCC(C)(C)C[C@H]1C1=CC[C@@H]3[C@@]4(C)CC[C@H](OC(=O)C(F)(F)F)C(C)(C)[C@@H]4CC[C@@]3(C)[C@]1(C)CC2`, the result in the experiment on HepG2 [11] and in the experiment listed under Homo sapiens [12] was Active. In addition, in experiment [5], the Activity was found to be 12 ng/mL.

These data come from ChEMBL document CHEMBL1144656, “Synthesis and biological evaluation of nitric oxide-releasing derivatives of oleanolic acid as inhibitors of HepG2 cell apoptosis” (2007).
